Results published in ChEMBL document CHEMBL3351868, “Structure-affinity relationships and pharmacological characterization of new alkyl-resorcinol cannabinoid receptor ligands: Identification of a dual cannabinoid receptor/TRPA1 channel agonist” (Bioorg Med Chem, 2014).

What was measured:
COS-7 [1] = assay: Inhibition of MGL in African green monkey COS7 cells cytosolic fraction assessed as reduction in 2-arachidonoyl-[3H]-glycerol hydrolysis at 1 uM by scintillation counting method; type: cell-based; conditions: Chlorocebus aethiops
Cannabinoid receptor 2 [2] = molecular target: T1, Cannabinoid receptor 2 (Homo sapiens, UniProt P34972); assay: Displacement of [3H]CP-55,940 from human recombinant CB2 receptor expressed in HEK293 cell membranes
T1 sequence (P34972 whole entry): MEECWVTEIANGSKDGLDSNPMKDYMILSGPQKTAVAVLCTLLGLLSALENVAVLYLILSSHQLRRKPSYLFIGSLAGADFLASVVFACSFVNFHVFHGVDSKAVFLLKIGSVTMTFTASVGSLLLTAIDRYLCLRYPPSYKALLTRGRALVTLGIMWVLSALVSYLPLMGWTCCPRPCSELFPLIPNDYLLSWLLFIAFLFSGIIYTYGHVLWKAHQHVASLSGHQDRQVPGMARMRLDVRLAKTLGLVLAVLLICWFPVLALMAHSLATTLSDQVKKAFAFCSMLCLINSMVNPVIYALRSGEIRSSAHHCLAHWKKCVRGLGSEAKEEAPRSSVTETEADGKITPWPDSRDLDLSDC

Cannabinoid receptor 1 [3] = molecular target: T2, Cannabinoid receptor 1 (Homo sapiens, UniProt P21554); assay: Displacement of [3H]CP-55,940 from human recombinant CB1 receptor expressed in HEK293 cell membranes
T2 sequence (P21554 whole entry): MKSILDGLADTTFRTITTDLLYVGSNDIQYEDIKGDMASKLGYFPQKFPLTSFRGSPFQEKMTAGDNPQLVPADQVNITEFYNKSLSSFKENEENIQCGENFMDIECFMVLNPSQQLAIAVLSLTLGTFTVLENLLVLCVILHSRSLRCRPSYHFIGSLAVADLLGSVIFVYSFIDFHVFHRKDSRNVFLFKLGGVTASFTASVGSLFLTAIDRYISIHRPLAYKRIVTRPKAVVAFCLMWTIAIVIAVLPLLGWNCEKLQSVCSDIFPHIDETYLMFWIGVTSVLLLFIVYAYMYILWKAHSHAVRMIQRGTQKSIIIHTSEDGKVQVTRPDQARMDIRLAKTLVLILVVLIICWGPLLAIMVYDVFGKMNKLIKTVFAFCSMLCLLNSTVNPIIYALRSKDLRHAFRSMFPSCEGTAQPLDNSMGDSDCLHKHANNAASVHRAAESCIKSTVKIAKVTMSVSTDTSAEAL

COS-7 [4] = assay: Inhibition of MGL in African green monkey COS7 cells cytosolic fraction assessed as reduction in 2-arachidonoyl-[3H]-glycerol hydrolysis at 50 uM by scintillation counting method; type: cell-based; conditions: Chlorocebus aethiops
[5] = Inhibition of MGL in African green monkey COS7 cells cytosolic fraction assessed as reduction in 2-arachidonoyl-[3H]-glycerol hydrolysis by scintillation counting method; type: cell-based, Chlorocebus aethiops; conditions: cos-7
Homo sapiens [6] = species on record: Homo sapiens; assay: Selectivity index, ratio of Ki for human recombinant CB2 receptor to Ki for human recombinant CB1 receptor
Homo sapiens [7] = species on record: Homo sapiens; assay: Selectivity index, ratio of Ki for human recombinant CB1 receptor to Ki for human recombinant CB2 receptor
Cannabinoid receptor 2 [8] = molecular target: T1, Cannabinoid receptor 2; assay: Agonist activity at human recombinant CB2 receptor expressed in CHO cell membranes assessed as stimulation of [35S]GTPgammaS binding relative to basal level; type: functional
Summary of the method: (§1)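 Membranes from CHO cells stably expressing human CB1 or CB2, 50 µg protein per well, in Tris buffer with 100 mM NaCl, 5 mM MgCl2, 1 mM DTT, 1 mM EDTA, 0.1% BSA, pH 7.4. Incubated 60 min at 30°C with 0.1 nM [35S]GTPγS, 30 µM GDP and compound in DMSO. Nonspecific binding defined with 30 µM GTPγS. Filtration and scintillation counting. Percent change relative to DMSO control, n=6. EC50/Emax from sigmoidal fit.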

Cannabinoid receptor 1 [9] = molecular target: T2, Cannabinoid receptor 1; assay: Agonist activity at human recombinant CB1 receptor expressed in CHO cell membranes assessed as stimulation of [35S]GTPgammaS binding relative to basal level; type: functional; summary of the method: as §1
COS-7 [10] = assay: Inhibition of MGL in African green monkey COS7 cells cytosolic fraction assessed as reduction in 2-arachidonoyl-[3H]-glycerol hydrolysis at 10 uM by scintillation counting method; type: cell-based; conditions: Chlorocebus aethiops
[11] = molecular target: T3, Fatty-acid amide hydrolase 1 (Rattus norvegicus, UniProt P97612); assay: Inhibition of FAAH in rat brain membranes assessed as reduction in [14C] anandamide hydrolysis by scintillation counting method; type: cell membranes, Membrane
T3 sequence (P97612 whole entry): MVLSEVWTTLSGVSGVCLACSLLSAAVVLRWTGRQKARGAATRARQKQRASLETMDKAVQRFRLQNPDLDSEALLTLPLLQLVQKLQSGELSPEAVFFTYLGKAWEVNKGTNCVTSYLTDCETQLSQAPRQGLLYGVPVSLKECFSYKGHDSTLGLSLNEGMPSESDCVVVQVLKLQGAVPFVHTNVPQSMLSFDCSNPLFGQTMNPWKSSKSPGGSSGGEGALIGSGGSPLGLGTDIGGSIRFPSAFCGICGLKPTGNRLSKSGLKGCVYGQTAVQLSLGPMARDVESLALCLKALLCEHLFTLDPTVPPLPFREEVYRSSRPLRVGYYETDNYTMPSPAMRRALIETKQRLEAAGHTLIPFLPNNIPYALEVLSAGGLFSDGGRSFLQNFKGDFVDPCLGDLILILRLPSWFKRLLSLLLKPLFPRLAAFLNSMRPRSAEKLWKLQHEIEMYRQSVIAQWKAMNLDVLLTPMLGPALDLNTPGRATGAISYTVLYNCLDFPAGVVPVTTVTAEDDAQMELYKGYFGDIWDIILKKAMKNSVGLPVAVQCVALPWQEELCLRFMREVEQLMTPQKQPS

[12] = molecular target: T4, Fatty-acid amide hydrolase 1 (Rattus norvegicus) (UniProt P97612); assay: Inhibition of FAAH in rat brain membranes assessed as reduction in [14C] anandamide hydrolysis at 10 uM by scintillation counting method; type: cell membranes; conditions: Membrane
T4 sequence (whole entry): T3 sequence (P97612 whole entry)

[13] = Cytotoxicity against mouse NIH/3T3 cells after 24 hrs by neutral red assay; type: cell-based; conditions: NIH3T3, 24 h
Summary of the method: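 NIH3T3 mouse fibroblasts in DMEM with 10% FCS were seeded and after 24 h exposed to compound in DMSO (5-200 µM, six replicates) for 24 h. Viability measured by neutral red uptake (3 h dye incubation, then acetic acid/ethanol extraction). IC50 derived.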

Cannabinoid receptor 2 [14] = molecular target: T1, Cannabinoid receptor 2; assay: Agonist activity at human recombinant CB2 receptor expressed in CHO cell membranes by [35S]GTPgammaS binding assay; type: functional; summary of the method: as §1

| SMILES | Ki (Cannabinoid receptor 2 [2]) | Ki (Cannabinoid receptor 1 [3]) | Ratio Ki (Homo sapiens [6]) | Ratio Ki (Homo sapiens [7]) | also measured |
| --- | --- | --- | --- | --- | --- |
| CCCCCCCCCCC[C@@H](C[C@@H]1OC(=O)[C@H]1CCCCCC)OC(=O)CNC=O | – | – | – | – | Imax (COS-7 [1]): 60% |
| CCCCCc1cc(O)cc(OCCCCCCCCCCC(=O)NC23CC4CC(CC(C4)C2)C3)c1 | > 10 µM | > 10 µM | – | – | – |
| CCCCCc1cc(O)cc(OCCCCCCCCCCCN2C(=O)c3ccccc3C2=O)c1 | – | – | – | – | Imax (COS-7 [4]): 15.9%; IC50 [5]: > 50 µM |
| CCCCCCc1ccc(OCCCCCCCCCCCNC(=O)C2CC2)cc1O | > 10 µM | > 10 µM | – | – | – |
| CCCCCCC(C)(C)c1cc(O)cc(OCCCCCCCC(=O)NC(CO)CO)c1 | 0.815 µM | 0.178 µM | 4.6 | 0.22 | – |
| CCCCCCc1ccc(O)cc1OCCCCCCCCCCCNC(=O)C1CC1 | 0.25 µM | 0.9 µM | 0.28 | 3.6 | – |
| CCCCCc1cc(O)cc(OCCCCCCCCCCC(=O)N[C@H](C)CO)c1 | 0.0972 µM | 0.264 µM | 0.37 | 2.72 | – |
| CCCCCCc1ccc(OCCCCCCCCCCC(=O)NC(CO)CO)cc1O | > 10 µM | > 10 µM | – | – | – |
| CCCCCCc1ccc(O)cc1OCCCCCCCCCCCN1C(=O)c2ccccc2C1=O | – | – | – | – | Imax (COS-7 [4]): 16.3%; IC50 [5]: > 50 µM |
| CCCCCCC(C)(C)c1ccc([C@@H]2C[C@H](O)CC[C@H]2CCCO)c(O)c1 | – | – | – | – | Emax (Cannabinoid receptor 2 [8]): 66.5%; Emax (Cannabinoid receptor 1 [9]): 72.1% |
| CCCCCCC(C)(C)c1cc(O)cc(OCCCCCCCC(=O)NCC(F)(F)F)c1 | 0.0279 µM | 0.397 µM | 0.07 | 14.2 | – |
| CCCCCc1cc(O)cc(OCCCCCCCCCCC(=O)NCC(F)(F)F)c1 | 0.0963 µM | 0.438 µM | 0.22 | 4.55 | – |
| CCCCCCC(C)(C)c1cc(O)cc(OCCCCCCCCCCC(=O)NC23CC4CC(CC(C4)C2)C3)c1 | > 10 µM | > 10 µM | – | – | – |
| CCCCCc1cc(O)cc(OCCCCCCCCCCC(=O)NC(CO)CO)c1 | 0.54 µM | > 10 µM | < 0.05 | > 18.5 | – |
| CCCCCc1cc(O)cc(OCCCCCCCCCCCNC(=O)C2CC2)c1 | 0.46 µM | 2.77 µM | 0.17 | 6.02 | – |
| CCCCCc1cc(O)cc(OCCCCCCCCCCCNCc2ccccc2)c1 | 0.83 µM | 1.24 µM | 0.67 | 1.49 | – |
| C=CCNCCCCCCCCCCCOc1cc(O)cc(CCCCC)c1 | 1.85 µM | 1.14 µM | 1.62 | 0.62 | – |
| CCCCCCc1ccc(OCCCCCCCCCCC(=O)NC23CC4CC(CC(C4)C2)C3)cc1O | > 10 µM | > 10 µM | – | – | – |
| CCCCCCc1ccc(OCCCCCCCCCCCN2C(=O)c3ccccc3C2=O)cc1O | – | – | – | – | Imax (COS-7 [4]): 14.3%; IC50 [5]: > 50 µM |

| SMILES | Ki (Cannabinoid receptor 2 [2]) | Ki (Cannabinoid receptor 1 [3]) | Ratio Ki (Homo sapiens [6]) | Ratio Ki (Homo sapiens [7]) | also measured |
| --- | --- | --- | --- | --- | --- |
| CCCCCc1cc(O)cc(OCCCCCCCCCCC(=O)NCc2ccccc2)c1 | 0.202 µM | > 10 µM | < 0.02 | > 49.5 | – |
| CCCCCc1cc(O)cc(OCCCCCCCCCCC(=O)NN(C)C)c1 | 0.183 µM | 0.845 µM | 0.22 | 4.63 | Imax (COS-7 [10]): 42.9%; IC50 [5]: > 10 µM; IC50 [11]: > 10 µM; Imax [12]: 28.2% |
| CCCCCc1cc(O)cc(OCCCCCCCCCN2C(=O)c3ccccc3C2=O)c1 | – | – | – | – | Imax (COS-7 [4]): 16.8%; IC50 [5]: > 50 µM |
| CCCCCCC(C)(C)c1cc(O)cc(OCCCCCCCCCCCN2C(=O)c3ccccc3C2=O)c1 | – | – | – | – | Imax (COS-7 [4]): 14.4%; IC50 [5]: > 50 µM |
| CCCCCCC(C)(C)c1cc(O)cc(OCCCCCCCC(=O)NC23CC4CC(CC(C4)C2)C3)c1 | > 10 µM | > 10 µM | – | – | – |
| CCCCCCC(C)(C)c1cc(O)cc(OCCCCCCCCCCC(=O)NC(CO)CO)c1 | 0.23 µM | 1.89 µM | 0.12 | 8.22 | – |
| CCCCCCc1c(O)cccc1OCCCCCCCCCCC(=O)NC12CC3CC(CC(C3)C1)C2 | > 10 µM | > 10 µM | – | – | – |
| CCCCCCC(C)(C)c1cc(O)cc(OCCCCCCCCCCCNC(=O)C2CC2)c1 | 0.65 µM | 2.07 µM | 0.31 | 3.18 | – |
| CCCCCc1cc(O)cc(OCCCCCCCCCCCCNC2CC2)c1 | > 10 µM | 0.83 µM | > 12.1 | < 0.08 | – |
| CCCCCc1cc(O)cc(OCCCCCCCCCCC(=O)NN2CCCCC2)c1 | 0.678 µM | 1.78 µM | 0.38 | 2.63 | Imax (COS-7 [10]): 41.6%; IC50 [5]: > 10 µM; IC50 [11]: > 10 µM; Imax [12]: 41% |
| CCCCCCC(C)(C)c1cc(O)cc(OCCCCCCCCCCC(=O)N[C@H](C)CO)c1 | 0.0212 µM | 0.132 µM | 0.16 | 6.24 | – |
| CCCCCCC(C)(C)c1cc(O)cc(OCCCCCCCC(=O)N[C@H](C)CO)c1 | 0.0502 µM | 0.0172 µM | 2.92 | 0.34 | IC50 [13]: 69 µM |
| CCCCCc1cc(O)cc(OCCCCCCCCCCC(=O)Nc2ccccc2)c1 | 0.128 µM | > 10 µM | < 0.01 | > 78.2 | EC50 (Cannabinoid receptor 2 [14]): 0.701 µM; Emax (Cannabinoid receptor 2 [8]): -14.4% |
| CCCCCc1cc(O)cc(OCCCCCCCC(=O)N[C@H](C)CO)c1 | 0.119 µM | 0.0128 µM | 9.32 | 0.11 | – |
| C=CCNC(=O)CCCCCCCCCCOc1cc(O)cc(CCCCC)c1 | 0.0164 µM | 0.136 µM | 0.12 | 8.31 | – |
| CCCCCCc1ccc(O)cc1OCCCCCCCCCCC(=O)NC(CO)CO | 2.37 µM | > 10 µM | < 0.24 | > 4.22 | – |
| CCCCCc1cc(O)cc(OCCCCCCCCCN[C@H](C)CO)c1 | 1.52 µM | 1.06 µM | 1.43 | 0.7 | – |
| CCCCCc1cc(O)cc(OCCCCCCCCCCCNC2CC2)c1 | 1.89 µM | 2.08 µM | 0.91 | 1.1 | – |
| CCCCCCC(C)(C)c1cc(O)cc(OCCCCCCCCCN2C(=O)c3ccccc3C2=O)c1 | – | – | – | – | Imax (COS-7 [4]): 18.8%; IC50 [5]: > 50 µM |
